Results: ChEMBL document CHEMBL2413013, “Triplex-forming ability of oligonucleotides containing 1-aryl-1,2,3-triazole nucleobases linked via a two atom-length spacer” (Bioorg Med Chem, 2013)

Experiments:
[1] = Binding affinity to hairpin double stranded DNA AT base pair in sodium cacodylate buffer at pH 6.8 assessed as triplex-forming ability measuring melting temperature after by UV melting experiment
Method in brief: (§1)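 TFO and hairpin dsDNA target, each strand at 1.89 μM final, in 10 mM sodium cacodylate (pH 6.8) with 100 mM KCl and 50 mM MgCl₂. Annealed in boiling water, then cooled slowly to 5 °C. Melting was followed at 260 nm from 5 to 90 °C at 0.5 °C/min. Tm was taken by the two-point average method, mean of three independent runs.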

[2] = Binding affinity to hairpin double stranded DNA TA base pair in sodium cacodylate buffer at pH 6.8 assessed as triplex-forming ability measuring melting temperature after by UV melting experiment; method in brief: as §1
[3] = Binding affinity to hairpin double stranded DNA GC base pair in sodium cacodylate buffer at pH 6.8 assessed as triplex-forming ability measuring melting temperature after by UV melting experiment; method in brief: as §1
[4] = Binding affinity to hairpin double stranded DNA CG base pair in sodium cacodylate buffer at pH 6.8 assessed as triplex-forming ability measuring melting temperature after by UV melting experiment; method in brief: as §1

| SMILES | Tm [1] | Tm [2] | Tm [3] | Tm [4] |
| --- | --- | --- | --- | --- |
| Cc1cn([C@H]2C[C@H](O[PH](OCCC#N)(OC[C@H]3O[C@@H](n4cc(C)c(=O)[nH]c4=O)C[C@@H]3O[PH](OCCC#N)(OC[C@H]3O[C@@H](n4cc(C)c(=O)[nH]c4=O)C[C@@H]3O[PH](OCCC#N)(OC[C@H]3O[C@@H](n4cc(C)c(=O)[nH]c4=O)C[C@@H]3O[PH](OCCC#N)(OC[C@H]3O[C@@H](n4cc(C)c(=O)[nH]c4=O)C[C@@H]3O[PH](OCCC#N)(OC(C)[C@H]3O[C@@H](n4ccc(N)nc4=O)C[C@@H]3O[PH](OCCC#N)(OC[C@H]3O[C@@H](n4cc(C)c(=O)[nH]c4=O)C[C@@H]3O[PH](OCCC#N)(OC[C@H]3O[C@@H](CCc4cn(-c5cccc(NC(N)=O)c5)nn4)C[C@@H]3OP(=O)(O)OC[C@H]3O[C@@H](n4cc(C)c(=O)[nH]c4=O)C[C@@H]3O[PH](OCCC#N)(OC(C)[C@H]3O[C@@H](n4ccc(N)nc4=O)C[C@@H]3O[PH](OCCC#N)(OC[C@H]3O[C@@H](n4cc(C)c(=O)[nH]c4=O)C[C@@H]3O[PH](OCCC#N)(OC(C)[C@H]3O[C@@H](n4ccc(N)nc4=O)C[C@@H]3O[PH](OCCC#N)(OC[C@H]3O[C@@H](n4cc(C)c(=O)[nH]c4=O)C[C@@H]3O[PH](OCCC#N)(OC(C)[C@H]3O[C@@H](n4ccc(N)nc4=O)C[C@@H]3O[PH](OCCC#N)(OC[C@H]3O[C@@H](n4cc(C)c(=O)[nH]c4=O)C[C@@H]3O)N(C(C)C)C(C)C)N(C(C)C)C(C)C)N(C(C)C)C(C)C)N(C(C)C)C(C)C)N(C(C)C)C(C)C)N(C(C)C)C(C)C)N(C(C)C)C(C)C)N(C(C)C)C(C)C)N(C(C)C)C(C)C)N(C(C)C)C(C)C)N(C(C)C)C(C)C)N(C(C)C)C(C)C)N(C(C)C)C(C)C)[C@@H](CO)O2)c(=O)[nH]c1=O (stereo not given in full) | 23 °C | 28 °C | 23 °C | 27 °C |
| Cc1cn([C@H]2C[C@H](O[PH](OCCC#N)(OC[C@H]3O[C@@H](n4cc(C)c(=O)[nH]c4=O)C[C@@H]3O[PH](OCCC#N)(OC[C@H]3O[C@@H](n4cc(C)c(=O)[nH]c4=O)C[C@@H]3O[PH](OCCC#N)(OC[C@H]3O[C@@H](n4cc(C)c(=O)[nH]c4=O)C[C@@H]3O[PH](OCCC#N)(OC[C@H]3O[C@@H](n4cc(C)c(=O)[nH]c4=O)C[C@@H]3O[PH](OCCC#N)(OC(C)[C@H]3O[C@@H](n4ccc(N)nc4=O)C[C@@H]3O[PH](OCCC#N)(OC[C@H]3O[C@@H](n4cc(C)c(=O)[nH]c4=O)C[C@@H]3O[PH](OCCC#N)(OC[C@H]3O[C@@H](CCc4cn(-c5cc(NC(N)=O)cc(NC(N)=O)c5)nn4)C[C@@H]3OP(=O)(O)OC[C@H]3O[C@@H](n4cc(C)c(=O)[nH]c4=O)C[C@@H]3O[PH](OCCC#N)(OC(C)[C@H]3O[C@@H](n4ccc(N)nc4=O)C[C@@H]3O[PH](OCCC#N)(OC[C@H]3O[C@@H](n4cc(C)c(=O)[nH]c4=O)C[C@@H]3O[PH](OCCC#N)(OC(C)[C@H]3O[C@@H](n4ccc(N)nc4=O)C[C@@H]3O[PH](OCCC#N)(OC[C@H]3O[C@@H](n4cc(C)c(=O)[nH]c4=O)C[C@@H]3O[PH](OCCC#N)(OC(C)[C@H]3O[C@@H](n4ccc(N)nc4=O)C[C@@H]3O[PH](OCCC#N)(OC[C@H]3O[C@@H](n4cc(C)c(=O)[nH]c4=O)C[C@@H]3O)N(C(C)C)C(C)C)N(C(C)C)C(C)C)N(C(C)C)C(C)C)N(C(C)C)C(C)C)N(C(C)C)C(C)C)N(C(C)C)C(C)C)N(C(C)C)C(C)C)N(C(C)C)C(C)C)N(C(C)C)C(C)C)N(C(C)C)C(C)C)N(C(C)C)C(C)C)N(C(C)C)C(C)C)N(C(C)C)C(C)C)[C@@H](CO)O2)c(=O)[nH]c1=O (stereo not given in full) | 22 °C | 27 °C | 23 °C | 27 °C |

Second part, the compound after the results:

| Tm [1] | Tm [2] | Tm [3] | Tm [4] | SMILES |
| --- | --- | --- | --- | --- |
| 18 °C | 17 °C | 19 °C | 21 °C | Cc1cn([C@H]2C[C@H](O[PH](OCCC#N)(OC[C@H]3O[C@@H](n4cc(C)c(=O)[nH]c4=O)C[C@@H]3O[PH](OCCC#N)(OC[C@H]3O[C@@H](n4cc(C)c(=O)[nH]c4=O)C[C@@H]3O[PH](OCCC#N)(OC[C@H]3O[C@@H](n4cc(C)c(=O)[nH]c4=O)C[C@@H]3O[PH](OCCC#N)(OC[C@H]3O[C@@H](n4cc(C)c(=O)[nH]c4=O)C[C@@H]3O[PH](OCCC#N)(OC(C)[C@H]3O[C@@H](N4C=CC(N)=N[C@@H]4O)C[C@@H]3O[PH](OCCC#N)(OC[C@H]3O[C@@H](n4cc(C)c(=O)[nH]c4=O)C[C@@H]3O[PH](OCCC#N)(OC[C@H]3O[C@@H](OCc4cn(-c5ccccc5C(N)=O)nn4)C[C@@H]3OP(=O)(O)OC[C@H]3O[C@@H](n4cc(C)c(=O)[nH]c4=O)C[C@@H]3O[PH](OCCC#N)(OC(C)[C@H]3O[C@@H](n4ccc(N)nc4=O)C[C@@H]3O[PH](OCCC#N)(OC[C@H]3O[C@@H](n4cc(C)c(=O)[nH]c4=O)C[C@@H]3O[PH](OCCC#N)(OC(C)[C@H]3O[C@@H](n4ccc(N)nc4=O)C[C@@H]3O[PH](OCCC#N)(OC[C@H]3O[C@@H](n4cc(C)c(=O)[nH]c4=O)C[C@@H]3O[PH](OCCC#N)(OC(C)[C@H]3O[C@@H](n4ccc(N)nc4=O)C[C@@H]3O[PH](OCCC#N)(OC[C@H]3O[C@@H](n4cc(C)c(=O)[nH]c4=O)C[C@@H]3O)N(C(C)C)C(C)C)N(C(C)C)C(C)C)N(C(C)C)C(C)C)N(C(C)C)C(C)C)N(C(C)C)C(C)C)N(C(C)C)C(C)C)N(C(C)C)C(C)C)N(C(C)C)C(C)C)N(C(C)C)C(C)C)N(C(C)C)C(C)C)N(C(C)C)C(C)C)N(C(C)C)C(C)C)N(C(C)C)C(C)C)[C@@H](CO)O2)c(=O)[nH]c1=O (stereo not given in full) |
| 22 °C | 25 °C | 22 °C | 25 °C | Cc1cn([C@H]2C[C@H](O[PH](OCCC#N)(OC[C@H]3O[C@@H](n4cc(C)c(=O)[nH]c4=O)C[C@@H]3O[PH](OCCC#N)(OC[C@H]3O[C@@H](n4cc(C)c(=O)[nH]c4=O)C[C@@H]3O[PH](OCCC#N)(OC[C@H]3O[C@@H](n4cc(C)c(=O)[nH]c4=O)C[C@@H]3O[PH](OCCC#N)(OC[C@H]3O[C@@H](n4cc(C)c(=O)[nH]c4=O)C[C@@H]3O[PH](OCCC#N)(OC(C)[C@H]3O[C@@H](n4ccc(N)nc4=O)C[C@@H]3O[PH](OCCC#N)(OC[C@H]3O[C@@H](n4cc(C)c(=O)[nH]c4=O)C[C@@H]3O[PH](OCCC#N)(OC[C@H]3O[C@@H](CCc4cn(-c5cccc(C(N)=O)c5)nn4)C[C@@H]3OP(=O)(O)OC[C@H]3O[C@@H](n4cc(C)c(=O)[nH]c4=O)C[C@@H]3O[PH](OCCC#N)(OC(C)[C@H]3O[C@@H](n4ccc(N)nc4=O)C[C@@H]3O[PH](OCCC#N)(OC[C@H]3O[C@@H](n4cc(C)c(=O)[nH]c4=O)C[C@@H]3O[PH](OCCC#N)(OC(C)[C@H]3O[C@@H](n4ccc(N)nc4=O)C[C@@H]3O[PH](OCCC#N)(OC[C@H]3O[C@@H](n4cc(C)c(=O)[nH]c4=O)C[C@@H]3O[PH](OCCC#N)(OC(C)[C@H]3O[C@@H](n4ccc(N)nc4=O)C[C@@H]3O[PH](OCCC#N)(OC[C@H]3O[C@@H](n4cc(C)c(=O)[nH]c4=O)C[C@@H]3O)N(C(C)C)C(C)C)N(C(C)C)C(C)C)N(C(C)C)C(C)C)N(C(C)C)C(C)C)N(C(C)C)C(C)C)N(C(C)C)C(C)C)N(C(C)C)C(C)C)N(C(C)C)C(C)C)N(C(C)C)C(C)C)N(C(C)C)C(C)C)N(C(C)C)C(C)C)N(C(C)C)C(C)C)N(C(C)C)C(C)C)[C@@H](CO)O2)c(=O)[nH]c1=O (stereo not given in full) |
| 19 °C | 19 °C | 20 °C | 23 °C | Cc1cn([C@H]2C[C@H](O[PH](OCCC#N)(OC[C@H]3O[C@@H](n4cc(C)c(=O)[nH]c4=O)C[C@@H]3O[PH](OCCC#N)(OC[C@H]3O[C@@H](n4cc(C)c(=O)[nH]c4=O)C[C@@H]3O[PH](OCCC#N)(OC[C@H]3O[C@@H](n4cc(C)c(=O)[nH]c4=O)C[C@@H]3O[PH](OCCC#N)(OC[C@H]3O[C@@H](n4cc(C)c(=O)[nH]c4=O)C[C@@H]3O[PH](OCCC#N)(OC(C)[C@H]3O[C@@H](N4C=CC(N)=N[C@@H]4O)C[C@@H]3O[PH](OCCC#N)(OC[C@H]3O[C@@H](n4cc(C)c(=O)[nH]c4=O)C[C@@H]3O[PH](OCCC#N)(OC[C@H]3O[C@@H](OCc4cn(-c5cccc(C(N)=O)c5)nn4)C[C@@H]3OP(=O)(O)OC[C@H]3O[C@@H](n4cc(C)c(=O)[nH]c4=O)C[C@@H]3O[PH](OCCC#N)(OC(C)[C@H]3O[C@@H](n4ccc(N)nc4=O)C[C@@H]3O[PH](OCCC#N)(OC[C@H]3O[C@@H](n4cc(C)c(=O)[nH]c4=O)C[C@@H]3O[PH](OCCC#N)(OC(C)[C@H]3O[C@@H](n4ccc(N)nc4=O)C[C@@H]3O[PH](OCCC#N)(OC[C@H]3O[C@@H](n4cc(C)c(=O)[nH]c4=O)C[C@@H]3O[PH](OCCC#N)(OC(C)[C@H]3O[C@@H](n4ccc(N)nc4=O)C[C@@H]3O[PH](OCCC#N)(OC[C@H]3O[C@@H](n4cc(C)c(=O)[nH]c4=O)C[C@@H]3O)N(C(C)C)C(C)C)N(C(C)C)C(C)C)N(C(C)C)C(C)C)N(C(C)C)C(C)C)N(C(C)C)C(C)C)N(C(C)C)C(C)C)N(C(C)C)C(C)C)N(C(C)C)C(C)C)N(C(C)C)C(C)C)N(C(C)C)C(C)C)N(C(C)C)C(C)C)N(C(C)C)C(C)C)N(C(C)C)C(C)C)[C@@H](CO)O2)c(=O)[nH]c1=O (stereo not given in full) |
